# Measured values reported in ChEMBL document CHEMBL1131215, “Anhydrolide macrolides. 1. Synthesis and antibacterial activity of 2,3-anhydro-6-O-methyl 11,12-carbamate erythromycin A analogues” (1998).
# Tests used:
# Format in all cases: functional
# [1] = test system: Haemophilus influenzae; assay: In vitro antibacterial activity against DILL strain of Haemophilus influenzae.
# Outline: (§1)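 MIC determined by standard agar dilution; values in μg/mL.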
# [2] = test system: Streptococcus pneumoniae; assay: In vitro antibacterial activity against 5649 strain of Streptococcus pneumoniae; outline: as §1
# [3] = test system: Staphylococcus aureus; assay: In vitro antibacterial activity against 6538P strain of Staphylococcus aureus; outline: as §1
# [4] = test system: Streptococcus pneumoniae; assay: In vitro antibacterial activity against ATCC 6303 strain of Streptococcus pneumoniae; outline: as §1
# [5] = test system: Streptococcus pyogenes; assay: In vitro antibacterial activity against PIU 2548 strain of Streptococcus pyogenes; outline: as §1
# [6] = In vitro antibacterial activity against A-5278 strain of Staphylococcus aureus; outline: as §1
# [7] = test system: Streptococcus pyogenes; assay: In vitro antibacterial activity against 930 strain of Streptococcus pyogenes; outline: as §1
# [8] = test system: Streptococcus pneumoniae; assay: In vitro antibacterial activity against 5979 strain of Streptococcus pneumoniae; outline: as §1
# [9] = test system: Staphylococcus aureus; assay: In vitro antibacterial activity against A5177 strain of Staphylococcus aureus; outline: as §1
# [10] = Streptococcus pneumoniae, ATCC 6303
Compound,MIC [1],MIC ([2]; Streptococcus pneumoniae),MIC ([3]; Staphylococcus aureus),"MIC [4, 10]",MIC ([5]; Streptococcus pyogenes),MIC ([6]; Staphylococcus aureus),MIC ([7]; Streptococcus pyogenes),MIC [8],MIC ([9]; Staphylococcus aureus),MIC [3],MIC [5],MIC [9],MIC [7],MIC [2],MIC [4],MIC [6]
CC[C@H]1OC(=O)/C(C)=C/[C@H](C)[C@@H](O[C@@H]2O[C@H](C)C[C@H](N(C)C)[C@H]2O)[C@@](C)(OC)C[C@@H](C)C(=O)[C@H](C)[C@H]2N(CCCN(C)c3ccccc3)C(=O)O[C@]12C,> 64 µg/mL,< 0.004 µg/mL,6.2 µg/mL,< 0.004 µg/mL,0.39 µg/mL,–,–,–,–,–,–,–,–,–,–,–
CC[C@H]1OC(=O)/C(C)=C/[C@H](C)[C@@H](O[C@@H]2O[C@H](C)C[C@H](N(C)C)[C@H]2O)[C@@](C)(OC)C[C@@H](C)C(=O)[C@H](C)[C@H]2N(CC/C=C\c3ccc(Cl)cc3)C(=O)O[C@]12C,32 µg/mL,1 µg/mL,0.39 µg/mL,0.12 µg/mL,0.2 µg/mL,12.5 µg/mL,3.1 µg/mL,8 µg/mL,–,–,–,–,–,–,–,–
CC[C@H]1OC(=O)/C(C)=C/[C@H](C)[C@@H](O[C@@H]2O[C@H](C)C[C@H](N(C)C)[C@H]2O)[C@@](C)(OC)C[C@@H](C)C(=O)[C@H](C)[C@H]2N(CCCOc3cccc4cccnc34)C(=O)O[C@]12C,8 µg/mL,2 µg/mL,1.56 µg/mL,< 0.004 µg/mL,0.2 µg/mL,–,–,> 16 µg/mL,–,–,–,–,–,–,–,–
CC[C@H]1OC(=O)/C(C)=C/[C@H](C)[C@@H](O[C@@H]2O[C@H](C)C[C@H](N(C)C)[C@H]2O)[C@@](C)(OC)C[C@@H](C)C(=O)[C@H](C)[C@H]2N(CCc3ccc(OCc4ccccc4)c(OCc4ccccc4)c3)C(=O)O[C@]12C,–,4 µg/mL,–,1 µg/mL,–,–,–,8 µg/mL,–,–,–,–,–,–,–,–
CC[C@H]1OC(=O)/C(C)=C/[C@H](C)[C@@H](O[C@@H]2O[C@H](C)C[C@H](N(C)C)[C@H]2O)[C@@](C)(OC)C[C@@H](C)C(=O)[C@H](C)[C@H]2N(CCNCc3ccccc3)C(=O)O[C@]12C,> 64 µg/mL,2 µg/mL,6.2 µg/mL,0.03 µg/mL,3.1 µg/mL,–,50 µg/mL,–,–,–,–,–,–,–,–,–
CC[C@H]1OC(=O)/C(C)=C/[C@H](C)[C@@H](O[C@@H]2O[C@H](C)C[C@H](N(C)C)[C@H]2O)[C@@](C)(OC)C[C@@H](C)[C@@H]2NCCN3C(=O)O[C@@]1(C)[C@H]3[C@H]2C,> 64 µg/mL,2 µg/mL,12.5 µg/mL,1 µg/mL,1.56 µg/mL,–,–,> 64 µg/mL,6.2 µg/mL,–,–,–,–,–,–,–
CC[C@H]1OC(=O)/C(C)=C/[C@H](C)[C@@H](O[C@@H]2O[C@H](C)C[C@H](N(C)C)[C@H]2O)[C@@](C)(OC)C[C@@H](C)C(=O)[C@H](C)[C@H]2N(CCc3ccc(N)cc3)C(=O)O[C@]12C,32 µg/mL,2 µg/mL,1.56 µg/mL,0.5 µg/mL,0.2 µg/mL,–,–,–,0.78 µg/mL,–,–,–,–,–,–,–
CC[C@H]1OC(=O)/C(C)=C/[C@H](C)[C@@H](O[C@@H]2O[C@H](C)C[C@H](N(C)C)[C@H]2O)[C@@](C)(OC)C[C@@H](C)C(=O)[C@H](C)[C@H]2N(CCCOc3ccccc3)C(=O)O[C@]12C,16 µg/mL,–,0.39 µg/mL,–,0.39 µg/mL,50 µg/mL,25 µg/mL,–,0.39 µg/mL,–,–,–,–,–,–,–
CC[C@H]1OC(=O)/C(C)=C/[C@H](C)[C@@H](O[C@@H]2O[C@H](C)C[C@H](N(C)C)[C@H]2O)[C@@](C)(OC)C[C@@H](C)C(=O)[C@H](C)[C@H]2N(Cc3ccccc3)C(=O)O[C@]12C,–,2 µg/mL,0.78 µg/mL,0.25 µg/mL,0.2 µg/mL,–,–,–,0.78 µg/mL,–,–,–,–,–,–,–
CCOCCCN1C(=O)O[C@]2(C)[C@@H](CC)OC(=O)/C(C)=C/[C@H](C)[C@@H](O[C@@H]3O[C@H](C)C[C@H](N(C)C)[C@H]3O)[C@@](C)(OC)C[C@@H](C)C(=O)[C@H](C)[C@@H]12,–,2 µg/mL,1.56 µg/mL,0.25 µg/mL,0.39 µg/mL,–,–,–,1.56 µg/mL,–,–,–,–,–,–,–
CC[C@H]1OC(=O)/C(C)=C/[C@H](C)[C@@H](O[C@@H]2O[C@H](C)C[C@H](N(C)C)[C@H]2O)[C@@](C)(OC)C[C@@H](C)C(=O)[C@H](C)[C@H]2N(CCc3ccc(C)cc3)C(=O)O[C@]12C,16 µg/mL,0.25 µg/mL,0.39 µg/mL,0.015 µg/mL,0.39 µg/mL,25 µg/mL,12.5 µg/mL,16 µg/mL,0.39 µg/mL,–,–,–,–,–,–,–
CC[C@H]1OC(=O)/C(C)=C/[C@H](C)[C@@H](O[C@@H]2O[C@H](C)C[C@H](N(C)C)[C@H]2O)[C@@](C)(OC)C[C@@H](C)C(=O)[C@H](C)[C@H]2N(CCCc3cnc4ccccc4c3)C(=O)O[C@]12C,32 µg/mL,4 µg/mL,1.56 µg/mL,0.25 µg/mL,0.39 µg/mL,–,–,–,–,–,–,–,–,–,–,–
CC[C@H]1OC(=O)/C(C)=C/[C@H](C)[C@@H](O[C@@H]2O[C@H](C)C[C@H](N(C)C)[C@H]2O)[C@@](C)(OC)C[C@@H](C)C(=O)[C@H](C)[C@H]2N(CCCOc3ccc(Cl)cc3)C(=O)O[C@]12C,–,0.03 µg/mL,0.78 µg/mL,< 0.004 µg/mL,0.39 µg/mL,50 µg/mL,12.5 µg/mL,–,–,–,–,–,–,–,–,–
CC[C@H]1OC(=O)/C(C)=C/[C@H](C)[C@@H](O[C@@H]2O[C@H](C)C[C@H](N(C)C)[C@H]2O)[C@@](C)(OC)C[C@@H](C)C(=O)[C@H](C)[C@H]2N(C(C)C)C(=O)O[C@]12C,–,2 µg/mL,12.5 µg/mL,2 µg/mL,1.56 µg/mL,–,–,–,12.5 µg/mL,–,–,–,–,–,–,–
CC[C@H]1OC(=O)/C(C)=C/[C@H](C)[C@@H](O[C@@H]2O[C@H](C)C[C@H](N(C)C)[C@H]2O)[C@@](C)(OC)C[C@@H](C)C(=O)[C@H](C)[C@H]2N(CCCOc3ccncc3)C(=O)O[C@]12C,16 µg/mL,1 µg/mL,0.39 µg/mL,0.03 µg/mL,0.2 µg/mL,–,–,–,0.39 µg/mL,–,–,–,–,–,–,–
CC[C@H]1OC(=O)/C(C)=C/[C@H](C)[C@@H](O[C@@H]2O[C@H](C)C[C@H](N(C)C)[C@H]2O)[C@@](C)(OC)C[C@@H](C)C(=O)/C(C)=C/[C@]1(C)OC(=O)OC,–,–,25 µg/mL,–,25 µg/mL,–,50 µg/mL,–,25 µg/mL,–,–,–,–,–,–,–
CC[C@H]1OC(=O)/C(C)=C/[C@H](C)[C@@H](O[C@@H]2O[C@H](C)C[C@H](N(C)C)[C@H]2O)[C@@](C)(OC)C[C@@H](C)C(=O)[C@H](C)[C@H]2N(CCc3ccc(O)cc3)C(=O)O[C@]12C,16 µg/mL,0.5 µg/mL,0.78 µg/mL,0.125 µg/mL,0.39 µg/mL,–,–,–,0.78 µg/mL,–,–,–,–,–,–,–
CC[C@H]1OC(=O)/C(C)=C/[C@H](C)[C@@H](O[C@@H]2O[C@H](C)C[C@H](N(C)C)[C@H]2O)[C@@](C)(OC)C[C@@H](C)C(=O)/C(C)=C/[C@]1(C)OC(=O)NCCCOc1ccc2ccccc2c1,–,–,6.2 µg/mL,–,6.2 µg/mL,50 µg/mL,25 µg/mL,–,3.1 µg/mL,–,–,–,–,–,–,–
C=COCCCN1C(=O)O[C@]2(C)[C@@H](CC)OC(=O)/C(C)=C/[C@H](C)[C@@H](O[C@@H]3O[C@H](C)C[C@H](N(C)C)[C@H]3O)[C@@](C)(OC)C[C@@H](C)C(=O)[C@H](C)[C@@H]12,64 µg/mL,2 µg/mL,3.1 µg/mL,0.5 µg/mL,0.39 µg/mL,–,–,–,3.1 µg/mL,–,–,–,–,–,–,–
CC[C@H]1OC(=O)/C(C)=C/[C@H](C)[C@@H](O[C@@H]2O[C@H](C)C[C@H](N(C)C)[C@H]2O)[C@@](C)(OC)C[C@@H](C)C(=O)[C@H](C)[C@H]2N(CCCCc3ccccc3)C(=O)O[C@]12C,32 µg/mL,–,0.39 µg/mL,–,0.39 µg/mL,50 µg/mL,12.5 µg/mL,–,0.39 µg/mL,–,–,–,–,–,–,–
CC[C@H]1OC(=O)/C(C)=C/[C@H](C)[C@@H](O[C@@H]2O[C@H](C)C[C@H](N(C)C)[C@H]2O)[C@@](C)(OC)C[C@@H](C)C(=O)[C@H](C)[C@H]2NC(=O)O[C@@]21C (stereo in doubt; 7),–,–,–,–,–,–,–,–,–,25 µg/mL,6.2 µg/mL,–,–,–,–,–
CC[C@H]1OC(=O)/C(C)=C/[C@H](C)[C@@H](O[C@@H]2O[C@H](C)C[C@H](N(C)C)[C@H]2O)[C@@](C)(OC)C[C@@H](C)C(=O)[C@H](C)[C@H]2N(CCCc3ccccc3)C(=O)O[C@]12C (stereo in doubt; 10),–,2 µg/mL,–,1 µg/mL,–,50 µg/mL,–,64 µg/mL,–,3.1 µg/mL,0.78 µg/mL,3.1 µg/mL,25 µg/mL,–,–,–
CC[C@H]1OC(=O)/C(C)=C/[C@H](C)[C@@H](O[C@@H]2O[C@H](C)C[C@H](N(C)C)[C@H]2O)[C@@](C)(OC)C[C@@H](C)C(=O)[C@H](C)[C@H]2N(CCCc3ccccc3)C(=O)O[C@]12C (stereo in doubt; 11),–,–,–,–,–,–,25 µg/mL,–,–,25 µg/mL,6.2 µg/mL,25 µg/mL,–,–,–,–
CC[C@H]1OC(=O)/C(C)=C/[C@H](C)[C@@H](O[C@@H]2O[C@H](C)C[C@H](N(C)C)[C@H]2O)[C@@](C)(OC)C[C@@H](C)C(=O)[C@H](C)[C@H]2N(CCc3ccc(Oc4ccccc4)cc3)C(=O)O[C@]12C (stereo in doubt; 14),–,–,–,–,1.56 µg/mL,25 µg/mL,6.2 µg/mL,8 µg/mL,–,3.1 µg/mL,–,3.1 µg/mL,–,2 µg/mL,1 µg/mL,–
CC[C@H]1OC(=O)/C(C)=C/[C@H](C)[C@@H](O[C@@H]2O[C@H](C)C[C@H](N(C)C)[C@H]2O)[C@@](C)(OC)C[C@@H](C)C(=O)[C@H](C)[C@H]2N(CCc3ccc(Oc4ccccc4)cc3)C(=O)O[C@]12C (stereo in doubt; 15),–,–,–,–,–,–,–,–,–,25 µg/mL,3.1 µg/mL,25 µg/mL,6.2 µg/mL,8 µg/mL,4 µg/mL,12.5 µg/mL
CC[C@H]1OC(=O)[C@H](C)[C@@H](O[C@H]2C[C@@](C)(OC)[C@@H](O)[C@H](C)O2)[C@H](C)[C@@H](O[C@@H]2O[C@H](C)C[C@H](N(C)C)[C@H]2O)[C@](C)(O)C[C@@H](C)C(=O)[C@H](C)[C@@H](O)[C@]1(C)O [ERYTHROMYCIN],4 µg/mL,8 µg/mL,0.2 µg/mL,–,3.1 µg/mL,–,–,–,3.1 µg/mL,–,–,–,–,–,0.06 µg/mL,–
